Results as given in ChEMBL document CHEMBL4765234 (J Med Chem, 2016).
The source made the active and inactive calls. The calls are words filed in the database; no cut-off is given here.

Legend:
[1] = molecular target: T1, Free fatty acid receptor 1 (Homo sapiens, UniProt O14842); assay: Agonist activity at human recombinant full length GPR40 overexpressed in human HEK293 cells assessed as increase in inositol phosphate accumulation in presence of terbium cryptate-labeled anti IP1/d2-labelled IP1 measured after 120 mins by HTRF assay; assay type: functional, cell-based
T1 sequence (O14842 whole entry): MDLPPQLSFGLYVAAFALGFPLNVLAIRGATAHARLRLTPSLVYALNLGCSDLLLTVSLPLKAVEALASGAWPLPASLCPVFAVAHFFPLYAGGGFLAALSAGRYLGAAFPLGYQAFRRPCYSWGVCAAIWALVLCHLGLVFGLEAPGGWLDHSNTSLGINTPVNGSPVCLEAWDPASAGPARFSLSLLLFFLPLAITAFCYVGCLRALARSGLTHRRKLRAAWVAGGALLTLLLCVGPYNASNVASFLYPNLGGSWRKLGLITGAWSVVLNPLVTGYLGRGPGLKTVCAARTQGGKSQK
Procedure, shortened: (§1)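 HEK293 hGPR40 cells (20K/well) were cultured overnight, washed, and held in IP1 stimulation buffer. IP-1 was measured by competitive HTRF immunoassay with terbium cryptate anti-IP1 mAb and d2-labelled IP1.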

[2] = molecular target: T1, Free fatty acid receptor 1; assay: Displacement of [3H]-TAK-875 from human recombinant full-length GPR40 expressed in human HEK293 cell membrane incubated for 2 hrs by solid scintillation counting method; assay type: cell membranes
[3] = molecular target: Free fatty acid receptor 1 (Mus musculus) (UniProt Q76JU9); assay: Agonist activity at Prolink-tagged mouse GPR40 fused with EA-tagged beta-arrestin expressed in human U2OS cells assessed as induction of beta-arrestin recruitment measured after 90 mins by beta-galactosidase based PathHunter assay relative to control; assay type: cell-based; conditions: filed as agonist
Sequence of Free fatty acid receptor 1 (Mus musculus) (Q76JU9 whole entry, the tested form may be a part): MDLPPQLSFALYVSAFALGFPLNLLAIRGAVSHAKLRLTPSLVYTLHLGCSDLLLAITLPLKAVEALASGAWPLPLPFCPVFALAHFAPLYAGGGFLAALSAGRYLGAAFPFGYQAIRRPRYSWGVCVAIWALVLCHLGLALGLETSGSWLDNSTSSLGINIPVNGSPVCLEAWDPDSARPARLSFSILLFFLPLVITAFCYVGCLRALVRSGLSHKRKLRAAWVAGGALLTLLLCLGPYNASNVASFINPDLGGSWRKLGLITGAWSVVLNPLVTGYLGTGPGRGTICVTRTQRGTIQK
Procedure, shortened: (§2)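 PathHunter β-gal complementation. Cells were incubated overnight at 5000/well in medium with 1% heat-inactivated FBS. Compound was added as a 20-point 2-fold series from a top final of 100 μM (1% DMSO) for 90 min at 37 °C, followed by detection reagents and chemiluminescence read after 1 h at rt.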

[4] = molecular target: T1, Free fatty acid receptor 1; assay: Agonist activity at human recombinant full length GPR40 overexpressed in human HEK293 cells assessed as increase in intracellular calcium level measured over 3 mins by calcium 4 dye based FLIPR assay relative to 100 uM linoleic acid; assay type: functional, cell-based; conditions: filed as agonist
Procedure, shortened: (§3)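 HEK293 cells overexpressing hGPR40 (25K/well) were cultured overnight in DMEM/F12 with 0.2% FBS and geneticin. Compound was tested at 40 μM–0.1 nM final (20-point, 1% DMSO), and FLIPR fluorescence was read over 3 min.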

[5] = molecular target: T2, Peroxisome proliferator-activated receptor alpha (Homo sapiens) (UniProt Q07869); assay: Displacement of [3H]-[…] from PPARalpha (unknown origin) expressed in baculovirus infected Sf9 insect cells upto 30 uM measured after 10 hrs by microbeta scintillation counting analysis; conditions: dose microM <=30, time 10.0 hrs
T2 sequence (whole entry): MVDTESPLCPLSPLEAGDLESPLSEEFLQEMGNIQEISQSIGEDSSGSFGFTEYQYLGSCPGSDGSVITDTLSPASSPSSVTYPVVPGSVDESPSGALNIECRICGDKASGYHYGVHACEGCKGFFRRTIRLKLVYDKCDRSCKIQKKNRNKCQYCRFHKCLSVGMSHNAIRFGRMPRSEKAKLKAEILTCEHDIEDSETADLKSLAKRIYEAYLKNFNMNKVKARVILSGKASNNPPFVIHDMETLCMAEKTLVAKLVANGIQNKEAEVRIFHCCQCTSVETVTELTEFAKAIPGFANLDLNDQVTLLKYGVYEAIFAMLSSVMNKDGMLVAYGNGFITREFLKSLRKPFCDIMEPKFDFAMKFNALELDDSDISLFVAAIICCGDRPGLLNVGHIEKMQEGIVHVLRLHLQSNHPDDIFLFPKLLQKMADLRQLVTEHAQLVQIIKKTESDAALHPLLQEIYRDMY
Procedure, shortened: (§4)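 Scintillation proximity assay. Sf9 lysates with baculovirus-expressed PPARα (0.3 μg), PPARδ (0.5 μg) or PPARγ (1.25 μg), each with RXRα, were bound via biotinylated DR2 oligo (0.126 nM) to streptavidin yttrium silicate beads. Buffer was HEPES pH 7.8 with KCl, MgCl2, DTT, CHAPS, 14% glycerol and salmon sperm DNA. A 3H reference agonist ligand was used, with 11 compound concentrations, for 10 h. Nonspecific binding was defined with 10000 nM unlabeled reference. Ki was derived from IC50.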

[6] = molecular target: Free fatty acid receptor 1 (Mus musculus, UniProt Q76JU9); assay: Agonist activity at Prolink-tagged mouse GPR40 fused with EA-tagged beta-arrestin expressed in human U2OS cells assessed as induction of beta-arrestin recruitment measured after 90 mins by beta-galactosidase based PathHunter assay; assay type: cell-based; procedure, shortened: as §2
Sequence of Free fatty acid receptor 1 (Mus musculus, UniProt Q76JU9) (Q76JU9 whole entry, the tested form may be a part): as the sequence (Q76JU9 whole entry, the tested form may be a part) above

[7] = Protein binding in plasma (unknown origin) by equilibrium dialysis method; assay type: ADME, cell-free; conditions: human, read-out: PPB
Procedure, shortened: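 Plasma protein binding measured by equilibrium dialysis.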

[8] = molecular target: T1, Free fatty acid receptor 1; assay: Agonist activity at human recombinant full length GPR40 overexpressed in human HEK293 cells assessed as increase in inositol phosphate accumulation in presence of terbium cryptate-labeled anti IP1/d2-labelled IP1 measured after 120 mins by HTRF assay relative to AMG837; assay type: functional, cell-based; conditions: filed as agonist; procedure, shortened: as §1
[9] = molecular target: T1, Free fatty acid receptor 1; assay: Agonist activity at human recombinant full-length Prolink-tagged GPR40 fused with EA-tagged beta-arrestin expressed in human HEK293 cells assessed as induction of beta-arrestin recruitment measured after 90 mins by beta-galactosidase based PathHunter assay; assay type: cell-based; procedure, shortened: as §2
[10] = molecular target: T1, Free fatty acid receptor 1; assay: Agonist activity at human recombinant full-length Prolink-tagged GPR40 fused with EA-tagged beta-arrestin expressed in human HEK293 cells assessed as induction of beta-arrestin recruitment measured after 90 mins by beta-galactosidase based PathHunter assay relative to control; assay type: cell-based; conditions: filed as agonist; procedure, shortened: as §2
[11] = molecular target: Free fatty acid receptor 1 (Rattus norvegicus) (UniProt Q8K3T4); assay: Agonist activity at Prolink-tagged rat GPR40 fused with EA-tagged beta-arrestin expressed in human U2OS cells assessed as induction of beta-arrestin recruitment measured after 90 mins by beta-galactosidase based PathHunter assay relative to control; assay type: cell-based; conditions: filed as agonist; procedure, shortened: as §2
Sequence of Free fatty acid receptor 1 (Rattus norvegicus) (Q8K3T4 whole entry, the tested form may be a part): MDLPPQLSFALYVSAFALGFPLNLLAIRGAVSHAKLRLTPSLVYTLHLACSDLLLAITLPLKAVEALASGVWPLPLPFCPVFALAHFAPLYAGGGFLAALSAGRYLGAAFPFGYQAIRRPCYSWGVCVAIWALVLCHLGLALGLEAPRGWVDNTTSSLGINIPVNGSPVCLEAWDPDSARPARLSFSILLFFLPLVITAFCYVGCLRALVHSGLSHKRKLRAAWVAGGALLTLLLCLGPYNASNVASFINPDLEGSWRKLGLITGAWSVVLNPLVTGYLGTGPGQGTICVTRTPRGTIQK

[12] = molecular target: T3, Peroxisome proliferator-activated receptor gamma (Homo sapiens) (UniProt P37231); assay: Displacement of [3H]-[…] from PPARgamma (unknown origin) expressed in baculovirus infected Sf9 insect cells upto 30 uM measured after 10 hrs by microbeta scintillation counting analysis; conditions: dose microM <=30, time 10.0 hrs; procedure, shortened: as §4
T3 sequence (whole entry): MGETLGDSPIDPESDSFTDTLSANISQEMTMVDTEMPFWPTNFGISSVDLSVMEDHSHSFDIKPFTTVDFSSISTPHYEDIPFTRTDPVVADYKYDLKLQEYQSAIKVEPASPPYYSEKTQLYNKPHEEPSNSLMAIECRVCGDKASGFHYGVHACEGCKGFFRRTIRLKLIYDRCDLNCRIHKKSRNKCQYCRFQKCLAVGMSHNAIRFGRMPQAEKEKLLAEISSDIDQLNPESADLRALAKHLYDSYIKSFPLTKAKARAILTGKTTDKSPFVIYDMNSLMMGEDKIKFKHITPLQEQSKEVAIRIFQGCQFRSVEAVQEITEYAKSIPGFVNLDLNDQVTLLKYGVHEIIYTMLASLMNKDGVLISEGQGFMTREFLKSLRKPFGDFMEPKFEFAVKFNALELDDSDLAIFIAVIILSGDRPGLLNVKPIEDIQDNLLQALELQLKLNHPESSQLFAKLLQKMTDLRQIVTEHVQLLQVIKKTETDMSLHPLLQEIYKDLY

[13] = molecular target: T1, Free fatty acid receptor 1; assay: Agonist activity at human recombinant full length GPR40 overexpressed in human HEK293 cells assessed as increase in intracellular calcium level measured over 3 mins by calcium 4 dye based FLIPR assay; assay type: functional, cell-based; procedure, shortened: as §3
[14] = molecular target: T4, Peroxisome proliferator-activated receptor delta (Homo sapiens) (UniProt Q03181); assay: Displacement of [3H]-[…] from PPARdelta (unknown origin) expressed in baculovirus infected Sf9 insect cells upto 30 uM measured after 10 hrs by microbeta scintillation counting analysis; conditions: dose microM <=30, time 10.0 hrs; procedure, shortened: as §4
T4 sequence (whole entry): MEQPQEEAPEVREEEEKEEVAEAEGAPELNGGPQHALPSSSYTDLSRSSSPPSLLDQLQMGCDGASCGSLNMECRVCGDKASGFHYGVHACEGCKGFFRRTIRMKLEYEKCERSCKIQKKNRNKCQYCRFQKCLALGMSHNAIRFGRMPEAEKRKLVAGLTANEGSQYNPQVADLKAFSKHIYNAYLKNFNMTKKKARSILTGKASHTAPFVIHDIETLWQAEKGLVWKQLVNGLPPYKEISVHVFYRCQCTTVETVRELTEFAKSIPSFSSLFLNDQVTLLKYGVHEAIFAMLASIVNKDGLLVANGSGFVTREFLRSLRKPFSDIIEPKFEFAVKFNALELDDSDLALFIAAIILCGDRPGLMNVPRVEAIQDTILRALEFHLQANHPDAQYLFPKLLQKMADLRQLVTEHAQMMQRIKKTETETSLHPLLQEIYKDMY

[15] = molecular target: Free fatty acid receptor 1 (Rattus norvegicus, UniProt Q8K3T4); assay: Agonist activity at Prolink-tagged rat GPR40 fused with EA-tagged beta-arrestin expressed in human U2OS cells assessed as induction of beta-arrestin recruitment measured after 90 mins by beta-galactosidase based PathHunter assay; assay type: cell-based; procedure, shortened: as §2
Sequence of Free fatty acid receptor 1 (Rattus norvegicus, UniProt Q8K3T4) (Q8K3T4 whole entry, the tested form may be a part): as the sequence (Q8K3T4 whole entry, the tested form may be a part) above

| Structure (SMILES) | EC50 [1] [µM] | Ki [2] [µM] | Emax [3] [%] | Emax [4] [%] | Activity [5] | EC50 [6] [µM] | fraction unbound [7] | Emax [8] [%] | EC50 [9] [µM] | Emax [10] [%] | Emax [11] [%] | Activity [12] | EC50 [13] [µM] | Activity [14] | EC50 [15] [µM] |
| --- | --- | --- | --- | --- | --- | --- | --- | --- | --- | --- | --- | --- | --- | --- | --- |
| CC#C[C@@H](CC(=O)O)c1ccc(OCc2ccc(CN3CCC4(C=Cc5ccccc54)CC3)c(C(F)(F)F)c2)cc1 | 0.0019 | 0.0011 | 146 | 55 | inactive | 0.00083 | < 0.01 | 255 | 0.0011 | 132 | 135 | inactive | 0.02 | inactive | 0.0011 |
| CC#C[C@@H](CC(=O)O)c1ccc(OCc2ccc(CN3CCC4(CC3)CC(=O)c3ccccc3O4)cc2)cc1 | 0.0083 | 0.016 | 141 | 56 | inactive | 0.0021 | < 0.01 | 228 | 0.026 | 147 | 159 | inactive | 0.065 | inactive | 0.0045 |
| CC#C[C@@H](CC(=O)O)c1ccc(OCc2ccc(CN3CCC4(CC3)CN(C)c3ccc(OC)cc34)cc2)cc1 | 0.023 | 0.029 | 144 | 49 | inactive | 0.011 | < 0.01 | 311 | 0.1 | 129 | 145 | inactive | 0.13 | inactive | 0.018 |
| O=C(O)CCc1ccc(OCc2ccc(CN3CCC4(C=Cc5ccccc54)CC3)cc2)cc1Cl | 0.086 | 0.2 | 116 | 59 | inactive | 0.11 | < 0.01 | 265 | 0.74 | 133 | 108 | inactive | 0.14 | inactive | 0.54 |
| CC#C[C@H](CC(=O)O)c1ccc(OCc2ccc(CN3CCC4(C=Cc5ccccc54)CC3)cc2)cc1 | 0.36 | 0.31 | 100 | 46 | inactive | 0.06 | < 0.01 | 166 | 0.54 | 95 | 101 | inactive | 2.8 | inactive | 0.12 |
| CC#C[C@@H](CC(=O)O)c1ccc(OCc2ncc(CN3CCC4(C=Cc5ccccc54)CC3)s2)cc1 | 0.012 | 0.13 | 115 | 63 | inactive | 0.0072 | < 0.01 | 129 | 0.084 | 117 | 109 | inactive | 0.0028 | inactive | 0.023 |
| CC#C[C@@H](CC(=O)O)c1ccc(OCc2ccc(CN3CCC4(C=Cc5ccccc54)CC3)c(Cl)c2)cc1 | 0.0049 | 0.0015 | 149 | 47 | inactive | 0.00083 | < 0.01 | 193 | 0.0033 | 150 | 161 | inactive | 0.032 | inactive | 0.001 |
